Here are results for 62 molecules from ChEMBL document CHEMBL1139576, “Synthesis and biological evaluation of benzothiazole derivatives as potent antitumor agents” (Bioorg Med Chem Lett, 2005).

≈ marks a conversion by molar mass, not a printed value. Some results are limits rather than exact numbers.

The subject of the first experiment is Mus musculus. The experiment can be described thus: In vivo percent inhibitory effect on tumor growth after 11 days against mouse Lewis lung carcinoma xenograft model (LLC) at the dose of 5 mg/kg/shot; (Schedule day=1,4,7). The conditions noted are these: 264 h, read-out: TGI. It counts as functional. The essentials: (§1)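 Mouse Lewis lung carcinoma was inoculated subcutaneously into BDF1 female mice (n = 6) on day 0. Dosing was iv in 10% DMA/10% HCO60 (polyoxyethylene hydrogenated castor oil 60)/80% saline on the stated schedule. Tumor growth inhibition (%) was based on tumor volume at day 11, with significance by t test (p < 0.05).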
On to `O=C(Nc1ccc2nc(NC(=O)C3CC3)sc2c1)c1c(Cl)cccc1Cl`, for which the inhibition in vivo at 5 mg/kg came to 63%.

For another experiment, the system named is Mus musculus. The experiment can be described thus: In vivo percent inhibitory effect on tumor growth after 11 days against mouse Lewis lung carcinoma xenograft model (LLC) at the dose of 20 mg/kg/shot; (Schedule day=1). Format: functional. The conditions noted are these: 264 h, read-out: TGI. In short, it runs like this: as §1
As to `O=C(Nc1ccc2nc(NC(=O)C3CC3)sc2c1)c1c(Cl)cccc1Cl`, the inhibition in vivo at 20 mg/kg came out at 68%.

For a further experiment, the system named is Mus musculus. The experiment can be described thus: Half life time in plasma at a single iv dose of 10 mg/kg.
Conditions: not given
For the molecule `O=C(Nc1ccc2nc(NC(=O)C3CC3)sc2c1)c1c(Cl)cccc1Cl`, the T1/2 is 3.29 h.

The subject of another experiment is WI-38 VA13. The experiment can be described thus: Cytotoxicity against tumorigenic cell line WI-38 VA-13 subline 2RA (VA-13);no cytotoxicity against parental cell line WI-38. It counts as functional, cell-based. The conditions noted are these: Homo sapiens.
On to `COC(=O)Nc1nc2ccc(NC(=O)c3c(Cl)cccc3Cl)cc2s1`, for which the EC50 (in general, the concentration needed to bring the measured effect to its halfway point) stood at 0.0095 µg/mL (≈ 0.024 µM). The same measure, in the same setting: in the case of `COCCOC(=O)Nc1nc2ccc(NC(=O)c3c(Cl)cccc3Cl)cc2s1` it was 0.011 µg/mL (≈ 0.025 µM); in that of `Cn1nccc1C(=O)Nc1ccc2nc(NC(=O)C3CCCCC3)sc2c1`, 0.58 µg/mL (≈ 1.51 µM). The same measure, in the same setting: in the case of `COc1ccccc1Nc1nc2ccc(NC(=O)c3c(Cl)cccc3Cl)cc2s1` it was over 7.2 µg/mL.

Consider `Cc1ccc(C(=O)Nc2ccc3nc(NC(=O)C4CCCCC4)sc3c2)cc1`, for which the EC50 came out at 5.1 µg/mL (≈ 13 µM). In the case of `CCCOC(=O)Nc1nc2ccc(NC(=O)c3c(Cl)cccc3Cl)cc2s1`, the EC50 was found to be 0.0025 µg/mL (≈ 0.00589 µM). Regarding `N#Cc1ccc(C(=O)Nc2ccc3nc(NC(=O)C4CCCCC4)sc3c2)cc1`, the EC50 was found to be 3.3 µg/mL (≈ 8.16 µM). Same read-out and setting: with `CC(=O)Nc1nc2ccc(NC(=O)c3c(Cl)cccc3Cl)cc2s1` the figure was 0.6 µg/mL (≈ 1.58 µM). On the same count and under the same terms, with `O=C(Nc1ccc2nc(NC(=O)C3CCCCC3)sc2c1)c1ccccc1Oc1ccccc1` the figure was 0.1 µg/mL (≈ 0.212 µM); with `CCCCCCCC(=O)Nc1nc2ccc(NC(=O)c3c(Cl)cccc3Cl)cc2s1`, 0.18 µg/mL (≈ 0.388 µM).

Turning to `Cc1[nH][n+](C)c(C)c1C(=O)Nc1ccc2nc(NC(=O)C3CCCCC3)sc2c1`, the EC50 came to 0.012 µg/mL. For the molecule `CCCCCNc1nc2ccc(NC(=O)c3c(Cl)cccc3Cl)cc2s1`, the EC50 came to 0.27 µg/mL (≈ 0.661 µM). The same measure, in the same setting: with `CC(C)NC(=O)Nc1nc2ccc(NC(=O)c3c(Cl)cccc3Cl)cc2s1` the figure was 0.03 µg/mL (≈ 0.0709 µM); with `Cc1cc(C(=O)Nc2ccc3nc(NC(=O)C4CCCCC4)sc3c2)n(C)n1`, 0.12 µg/mL (≈ 0.302 µM); with `COc1ccc(C(=O)Nc2ccc3nc(NC(=O)C4CCCCC4)sc3c2)cc1`, 4.9 µg/mL (≈ 12 µM).

With `O=C(Nc1ccc2nc(NC(=O)C3CCCCC3)sc2c1)c1ccc(Cl)cc1Cl`, the EC50 was over 4 µg/mL. `O=C(Nc1ccc2nc(NC(=O)C3CCC3)sc2c1)c1c(Cl)cccc1Cl`: the EC50 worked out at 0.013 µg/mL (≈ 0.0309 µM).

On to `CC(C)(C)OC(=O)Nc1nc2ccc(NC(=O)c3c(Cl)cccc3Cl)cc2s1`, for which the EC50 turned out to be 0.027 µg/mL (≈ 0.0616 µM).

For `O=C(NCc1ccccc1)Nc1nc2ccc(NC(=O)c3c(Cl)cccc3Cl)cc2s1`, the EC50 was 0.15 µg/mL (≈ 0.318 µM). For the molecule `O=C(Nc1nc2ccc(NC(=S)Nc3ccc4c(c3)OCCO4)cc2s1)C1CCCCC1`, the EC50 was found to be 1.6 µg/mL (≈ 3.41 µM). The same measure, in the same setting: with `O=C(Nc1ccc2nc(NC(=O)C3CCCCC3)sc2c1)c1ccccc1C(F)(F)F` the figure was 0.024 µg/mL (≈ 0.0536 µM); with `O=C(Nc1ccc2nc(NC(=O)C3CCCCC3)sc2c1)c1ccccc1Cl`, 0.025 µg/mL (≈ 0.0604 µM). `CC(C)COC(=O)Nc1ccc2nc(NC(=O)C3CCCCC3)sc2c1`: the EC50 came out at 0.72 µg/mL (≈ 1.92 µM). The same measure, in the same setting: in the case of `Cn1ncc([N+](=O)[O-])c1C(=O)Nc1ccc2nc(NC(=O)C3CCCCC3)sc2c1` it was 0.026 µg/mL (≈ 0.0607 µM); in that of `O=C(Nc1ccc2nc(NC(=O)C3CCCCC3)sc2c1)c1cccc(Oc2ccccc2)c1`, over 4 µg/mL; in that of `N#Cc1cccc(C(=O)Nc2ccc3nc(NC(=O)C4CCCCC4)sc3c2)c1`, 0.52 µg/mL (≈ 1.29 µM).

With `CCOC(=O)Nc1nc2ccc(NC(=O)c3c(Cl)cccc3Cl)cc2s1`, the EC50 was determined as 0.0026 µg/mL (≈ 0.00634 µM). Same read-out and setting: in the case of `O=C(Nc1ccc2nc(NC(=O)C3CCCCC3)sc2c1)c1cccnc1Cl` it was 0.075 µg/mL (≈ 0.181 µM). `CC(C)CC(=O)Nc1nc2ccc(NC(=O)c3c(Cl)cccc3Cl)cc2s1`: the EC50 stood at 0.012 µg/mL (≈ 0.0284 µM). As for `CCCC(=O)Nc1nc2ccc(NC(=O)c3c(Cl)cccc3Cl)cc2s1`, the EC50 stood at 0.01 µg/mL (≈ 0.0245 µM). Take `CC(C)COC(=O)Nc1nc2ccc(NC(=O)c3c(Cl)cccc3Cl)cc2s1`: the EC50 amounted to 0.0035 µg/mL (≈ 0.00798 µM). Still for that read-out and setting: in the case of `Cc1cccc(C)c1NC(=O)Nc1ccc2nc(NC(=O)C3CCCCC3)sc2c1` it was 0.56 µg/mL (≈ 1.33 µM); in that of `O=C(NCCc1ccccc1)Nc1ccc2nc(NC(=O)C3CCCCC3)sc2c1`, 0.7 µg/mL (≈ 1.66 µM); in that of `C=CCOC(=O)Nc1ccc2nc(NC(=O)C3CCCCC3)sc2c1`, 0.58 µg/mL (≈ 1.61 µM). Still for that read-out and setting: with `O=C(Nc1ccc2nc(NC(=O)C3CCCCC3)sc2c1)c1cccc(F)c1` the figure was 0.64 µg/mL (≈ 1.61 µM); with `CCCC(C)C(=O)Nc1ccc2nc(NC(=O)C3CCCCC3)sc2c1` (stereo not drawn), 0.14 µg/mL (≈ 0.375 µM); with `CC(C)OC(=O)Nc1nc2ccc(NC(=O)c3c(Cl)cccc3Cl)cc2s1`, 0.0026 µg/mL (≈ 0.00613 µM). `CCC(C)(C)C(=O)Nc1ccc2nc(NC(=O)C3CCCCC3)sc2c1`: the EC50 worked out at 1 µg/mL (≈ 2.68 µM). Still for that read-out and setting: with `O=C(Nc1nc2ccc(NC(=O)c3c(Cl)cccc3Cl)cc2s1)Oc1ccccc1` the figure was 1.1 µg/mL (≈ 2.4 µM); with `CC(=O)Nc1ccc2nc(NC(=O)C3CCCCC3)sc2c1`, 2.7 µg/mL (≈ 8.51 µM). For `O=C(Nc1nc2ccc(N/C(S)=N/c3ccccc3OC(F)(F)F)cc2s1)C1CCCCC1`, the EC50 came to 2.3 µg/mL (≈ 4.65 µM). Regarding `Cc1nc(C)c(C(=O)Nc2ccc3nc(NC(=O)C4CCCCC4)sc3c2)s1`, the EC50 turned out to be 0.39 µg/mL (≈ 0.941 µM). The same measure, in the same setting: in the case of `CCCCNC(=O)Nc1nc2ccc(NC(=O)c3c(Cl)cccc3Cl)cc2s1` it was 0.028 µg/mL (≈ 0.064 µM). On the same count and under the same terms, in the case of `O=C(Nc1ccc2nc(NC(=O)C3CCCCC3)sc2c1)c1ccccc1F` it was 0.14 µg/mL (≈ 0.352 µM). Consider `O=C(Nc1ccc2nc(NC(=O)C3CCCCC3)sc2c1)c1ccc(Br)cc1`, for which the EC50 was over 4 µg/mL. In the case of `NCCC(=O)Nc1nc2ccc(NC(=O)c3c(Cl)cccc3Cl)cc2s1`, the EC50 came to 5.3 µg/mL (≈ 12.9 µM). Consider `O=C(O)CCC(=O)Nc1nc2ccc(NC(=O)c3c(Cl)cccc3Cl)cc2s1`, for which the EC50 is over 6.6 µg/mL. Still for that read-out and setting: in the case of `Cc1cc(C(=O)Nc2ccc3nc(NC(=O)C4CCCCC4)sc3c2)c(C)n1C` it was over 6.2 µg/mL. Regarding `CCCCOc1ccc(S(=O)(=O)Nc2ccc3nc(NC(=O)C4CCCCC4)sc3c2)cc1`, the EC50 stood at 0.75 µg/mL (≈ 1.54 µM). Still for that read-out and setting: in the case of `Cc1ccccc1C(=O)Nc1ccc2nc(NC(=O)C3CCCCC3)sc2c1` it was 0.085 µg/mL (≈ 0.216 µM); in that of `O=C(Nc1ccc2nc(NCC3CCCCC3)sc2c1)c1c(Cl)cccc1Cl`, 4.3 µg/mL (≈ 9.9 µM); in that of `O=C(Nc1nc2ccc(NC(=O)C3CCCO3)cc2s1)C1CCCCC1` (stereo not drawn), 1.3 µg/mL (≈ 3.48 µM). For `O=C(Nc1ccc2nc(NC(=O)C3CCCCC3)sc2c1)c1c(F)cccc1C(F)(F)F`, the EC50 is 0.032 µg/mL (≈ 0.0687 µM). Still for that read-out and setting: with `Cc1ccc(F)cc1S(=O)(=O)Nc1ccc2nc(NC(=O)C3CCCCC3)sc2c1` the figure was 0.7 µg/mL (≈ 1.56 µM); with `CCNC(=O)Nc1nc2ccc(NC(=O)c3c(Cl)cccc3Cl)cc2s1`, 0.032 µg/mL (≈ 0.0782 µM).

Turning to `CCCCCCNC(=O)Nc1nc2ccc(NC(=O)c3c(Cl)cccc3Cl)cc2s1`, the EC50 came out at 0.29 µg/mL (≈ 0.623 µM).

Take `COc1ccc(Nc2nc3ccc(NC(=O)c4c(Cl)cccc4Cl)cc3s2)cc1`: the EC50 is 0.87 µg/mL (≈ 1.96 µM). As to `COc1cccc(Nc2nc3ccc(NC(=O)c4c(Cl)cccc4Cl)cc3s2)c1`, the EC50 was over 7.2 µg/mL. `O=C(Nc1ccc2nc(NC(=O)C3CC3)sc2c1)c1c(Cl)cccc1Cl`: the EC50 came out at 0.013 µg/mL (≈ 0.032 µM). The same measure, in the same setting: with `O=C(Nc1ccc2nc(NC(=O)C3CCCCC3)sc2c1)c1c(Cl)cccc1Cl` the figure was 0.015 µg/mL (≈ 0.0335 µM); with `CCOC(=O)Nc1nc2cc(NC(=O)c3c(Cl)cccc3Cl)ccc2s1`, 2.5 µg/mL (≈ 6.09 µM). Take `Cc1coc(C)c1C(=O)Nc1ccc2nc(NC(=O)C3CCCCC3)sc2c1`: the EC50 came out at 2.7 µg/mL (≈ 6.79 µM).

The next experiment relates to Mus musculus. Put plainly: In vivo percent inhibitory effect on tumor growth after 11 days against mouse Lewis lung carcinoma xenograft model (LLC) at the dose of 40 mg/kg/shot; (Schedule day=1,4,7). The conditions noted are these: 264 h, read-out: TGI. Format: functional. The essentials: as §1
`Cn1ncc([N+](=O)[O-])c1C(=O)Nc1ccc2nc(NC(=O)C3CCCCC3)sc2c1`: the inhibition in vivo at 40 mg/kg came to 15%. `O=C(Nc1ccc2nc(NC(=O)C3CCCCC3)sc2c1)c1c(Cl)cccc1Cl`: the inhibition in vivo at 40 mg/kg came out at 35%.

The species named for another experiment is Mus musculus. Put plainly: Half life time in plasma (concentration). Format: functional, organism-based.
Conditions: not given
In short, it runs like this:
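Plasma levels were measured in BDF1 female mice after iv administration at 10 mg/kg, with n = 2 and the mean concentration–time profile reported. The plasma half-life was derived from these profiles.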
Turning to `O=C(Nc1ccc2nc(NC(=O)C3CCCCC3)sc2c1)c1c(Cl)cccc1Cl`, the T1/2 worked out at 1.1 h.
